ATG4B inhibitor = ATG4B protease inhibitors, primary screen, biochemical, fluorescence, uHTS. Cysteine protease ATG4B (Homo sapiens), Q9Y4P1. AID 504462, 2011. ATG4B cleavage of LC3-PLA2, NBD-HPC fluorescence, 1 h. inhibition, % at 8.33 µM. 340,000 compounds, 0.51% hits; in the data active = inhibition above about 40%
Target sequence (Q9Y4P1 whole entry, looked up): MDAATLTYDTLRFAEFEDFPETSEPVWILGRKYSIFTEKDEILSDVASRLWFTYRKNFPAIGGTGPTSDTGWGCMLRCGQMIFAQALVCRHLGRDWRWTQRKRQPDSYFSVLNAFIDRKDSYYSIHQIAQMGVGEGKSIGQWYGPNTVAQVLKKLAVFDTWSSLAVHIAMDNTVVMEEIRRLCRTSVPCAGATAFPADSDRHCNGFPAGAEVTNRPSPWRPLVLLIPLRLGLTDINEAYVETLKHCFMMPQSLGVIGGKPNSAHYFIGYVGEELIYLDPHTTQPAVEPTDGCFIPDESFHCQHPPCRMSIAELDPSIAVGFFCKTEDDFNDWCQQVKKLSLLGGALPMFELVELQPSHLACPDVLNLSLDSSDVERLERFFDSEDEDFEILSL
NadD inh = inhibitors of S. aureus NadD, primary screen, biochemical, colorimetric, uHTS; purified NadD enzyme, colorimetric absorbance read-out; inhibition, % at 20 µM; 360,000 compounds, 0.78% hits; in the data active = inhibition above about 26%
UCH37 inh = inhibitors of human UCH37 deubiquitinase, primary screen, biochemical, Ub-AMC cleavage, fluorescence | AID 588478, 2011 | 330,000 compounds, 0.33% hits | inhibition, % (test concentration not listed) | purified proteasome/UCH37;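 active = mean inhibition over replicate wells above about 20%, limit read from the data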;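 note: 0% = compound-free wells with enzyme and 100% = wells lacking proteasome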
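Assay system: Proteasome-bound UCH37. Buffer or medium: pH 7.4 Tris-HCl (50 mM) with ovalbumin, ATP-MgCl2, DTT. Incubation: 30 min preincubation with enzyme, 25 min cleavage at room temperature. Measured by: fluorescence, ex 355 nm, em 460 nm. Read-out basis: percent inhibition. Control set: wells without proteasome as full block, compound-free enzyme plus substrate as uninhibited.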
SENP1 inh = human SENP1 catalytic domain inhibitors, primary screen, biochemical, FRET, uHTS. Sentrin-specific protease 1 (Homo sapiens), Q9P0U3. recombinant SENP1 catalytic domain, CyPet-SUMO1-YPet FRET cleavage. inhibition, % at 10 µM. 360,000 compounds, 0.21% hits;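 active = inhibition at least 30% at 10 µM, raw YFP signal under a set limit, fluorescence ratio 0.5 to 1.5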;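 note: 0% = enzyme with DMSO and 100% = no enzyme wells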
Target sequence (Q9P0U3 419-644 limits assumed): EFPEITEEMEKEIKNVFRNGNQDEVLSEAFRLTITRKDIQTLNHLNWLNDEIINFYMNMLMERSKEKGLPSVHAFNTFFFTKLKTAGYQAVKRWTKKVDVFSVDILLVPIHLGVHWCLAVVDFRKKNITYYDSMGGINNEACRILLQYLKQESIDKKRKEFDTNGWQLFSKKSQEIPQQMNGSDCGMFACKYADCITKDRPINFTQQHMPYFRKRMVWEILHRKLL
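Compound: 10 µM single point, 0.5% DMSO; Test system: hSENP1 catalytic domain, recombinant; Timing: 50 min reaction at room temperature; Technique: FRET, CFP and YFP emission; Control set: no-enzyme wells low, DMSO-plus-enzyme wells high control.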
NR3A LBD binder = binders of NR3A ligand-binding domain, primary screen, biophysical, differential scanning fluorimetry, uHTS. 340,000 compounds, 2.5% hits. NR3A LBD differential scanning fluorimetry, Tm shift; 0% = protein alone, 100% = glycine-bound protein. Glutamate receptor ionotropic, NMDA 3A (GRIN3A) ligand-binding domain. Tm shift relative to glycine control, % at 25 µM. AID 1259313, 2017;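 active = melting temperature shift of at least 10% of the positive control shift, at one fixed dose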
NadD conf = inhibitors of S. aureus NadD, confirmation, biochemical, colorimetric, single concentration; shares compounds with NadD inh; purified S. aureus NadD, colorimetric enzyme assay; inhibition, % at 20 µM; 2,000 compounds, 13% hits; AID 624309, 2012; in the data active = inhibition mostly above about 42%, no sharp cut-off; inactive = mostly below about 42%
Starred values were filed as active, the others as inactive; . = not tested or not shown. Compounds with a hit are over-represented: about 3.6% of the library has one in this group of screens.

SMILES	ATG4B inhibitor	NadD inh	UCH37 inh	SENP1 inh	NR3A LBD binder	NadD conf
S=c1[nH]nc(-c2ccncc2)n1/N=C/c1cn(-c2ccccc2)nc1-c1ccc(Cl)cc1	6	45*	.	1	1	5
CC(=NNC(=O)c1ccc(C)nc1)c1ccc2c(c1)CCCC2	.	.	19	.	.	.
CC1(C)Cc2c(C#N)c(N3CCN(C(=O)c4ccccc4Cl)CC3)nc(-c3ccco3)c2CS1	18	34*	-167	-13	-4	1
Cc1ccc(CNC(=O)c2ccc(N3CCC4(CC3)CC(c3cccc(Br)c3)=NO4)c(NC(=O)c3c(Cl)cccc3Cl)c2)cc1	-9	33*	2	-2	0	-1
O=C(Cn1c(-c2ccccn2)nc2ccccc21)NN=Cc1ccccn1	.	.	3	.	.	.
O=C(NC1CSCC1=NO)c1ccccc1 (configuration not stated)	.	.	4	.	.	.
COc1cc(-c2nc3cnccn3c2Nc2ccc3c(c2)OCCO3)ccc1O	-16	10	-10	-32	1	.
CCOC(=O)c1ccc(-c2ccc(C=NNC(=O)CN(c3cccc(C)c3)S(C)(=O)=O)o2)cc1	.	.	-185	.	.	.
O=C(Nc1ccc(C(=O)N2CCOCC2)cc1)c1cnn2c(C(F)F)cc(-c3ccccc3)nc12	-11	-10	0	0	1	.
COc1ccc2oc(=O)c(-c3csc(Nc4cccc(O)c4)n3)cc2c1	38	35*	-54	-24	27*	59*
Cc1c(C(=O)OCC(O)=C(C#N)c2nc3ccccc3[nH]2)oc2ccc(Br)cc12	-4	37*	-1	-61	-2	2
CCOc1ccc(C(=O)Nc2ccc(N3CCCC3)cc2)cc1	4	35*	0	12	-4	-4
CC(=O)Nc1ccc(NC(=O)C(Sc2ccccc2)c2ccccc2)cc1 (configuration not stated)	5	-5	2	4	-5	.
O=c1[nH]c(C2CCN(S(=O)(=O)c3ccc(C(F)(F)F)cc3)CC2)nc2c1nnn2Cc1cccc(F)c1	-3	31*	7	-2	9	20
CCc1nc(Nc2ccc(F)cc2)c2oc3ccccc3c2n1	19	-3	-56	-23	7	.
Cc1ccc(C)c(S(=O)(=O)NN=Cc2ccc(N(C)C)cc2)c1	.	.	8	.	.	.
CC(C)C[C@@H](CN1CCC[C@H]1CN1C(=O)C(=O)NC[C@@H]1Cc1ccc(O)cc1)N1C[C@H](Cc2ccc(O)cc2)N(CC2CCCCC2)C(=O)C1=O	.	32*	.	-2	.	30
Cn1cccc1C(=O)NN=Cc1c(Cl)cccc1Cl	.	.	3	.	.	.
CCC(=NNC(=O)CCC(=O)Nc1ccccc1OC)c1ccccc1	.	.	1	.	.	.
O=C(Nc1nnc(SCc2ccc(F)cc2)s1)C1Cc2ccccc2CN1C(=O)c1ccco1 (configuration not stated)	31	60*	3	-13	-4	52*
CCOc1ccccc1NC(=O)Nc1ccc2c(c1)CCC2	8	-7	2	2	2	.
O=C(CCCN1C(=O)/C(=C/c2cccs2)SC1=S)Nc1ccccn1	8	2	3	-4	-6	.
O=C(NN=Cc1cccc(O)c1)c1ccc(COc2cccc3cccnc23)cc1	.	.	4	.	.	.
Cc1ccc(C(=O)OCC(=O)Nc2sc3c(c2C#N)CCCC3)cc1NC(=O)c1ccco1	0	59*	0	-11	-3	17
O=C(COC(=O)c1ccc2c(c1)C(=O)N(c1cccc3ncccc13)C2=O)c1ccc(Cl)cc1	-96	9	3	1	1	.
SMILES	ATG4B inhibitor	NadD inh	UCH37 inh	SENP1 inh	NR3A LBD binder	NadD conf
CC1CC(C)CN(C(=O)c2ccc3c(=O)n(Cc4ccc5c(c4)OCO5)c(=S)[nH]c3c2)C1 (configuration not stated)	101*	32*	2	2	-4	5
Cc1ccc2[nH]c(=O)c(CN(CCc3ccccc3)C(c3nnnn3Cc3ccco3)C(C)C)cc2c1 (configuration not stated)	-1	54*	-2	-60	-1	56*
Cc1ccc(NC(=O)c2cc(C(=O)c3cc(Cl)ccc3O)cn(-c3ccc(C)cc3)c2=O)cc1	-1	31*	3	-8	12*	-11
O=S(=O)(N=C(Nc1ccccc1)C(F)(F)F)c1ccccc1	.	.	-1	.	.	.
O=C1NC[C@H](Cc2ccc(O)cc2)N(C[C@@H]2CCCN2C[C@H](Cc2ccccc2)N2C[C@H](Cc3ccccc3)N(CC3CCCCCC3)C(=O)C2=O)C1=O	.	52*	.	1	.	43
C[C@]12C=CC(=O)C=C1CC[C@@H]1C2=CC[C@]2(C)[C@@H](C(=O)CN3CCN(c4cc(N5CCCC5)nc(N5CCCC5)n4)CC3)CC[C@@H]12	-3	33*	11	-67	-4	0
Cc1[nH]c2ccccc2c1/C=N/Nc1nc(Nc2ccc(F)cc2)nc(N2CCOCC2)n1	-5	2	.	-2	-3	.
O=c1[nH]c2cc3c(cc2cc1CN(Cc1ccccc1)Cc1nnnn1Cc1ccco1)OCCO3	-3	33*	-23	8	-5	15
CCCCOc1ccc(-c2c(C#N)c(N)[nH]c(=S)c2C#N)cc1	-6	31*	10	-41	4	29
COc1ccc(NS(=O)(=O)c2ccc(NC(=S)NC(=O)/C=C/c3ccccc3)cc2)nn1	-4	48*	2	1	-8	54*
CC(CCc1oc2ccc(Br)cc2c1-c1ccc(C)o1)=NO	.	.	1	.	.	.
